Each structure is given as a SMILES string.

What all share (type): ADME
Data set [1] addresses T1, UDP-glucuronosyltransferase 1A6 (Homo sapiens, UniProt P19224).
T1 sequence (P19224 whole entry): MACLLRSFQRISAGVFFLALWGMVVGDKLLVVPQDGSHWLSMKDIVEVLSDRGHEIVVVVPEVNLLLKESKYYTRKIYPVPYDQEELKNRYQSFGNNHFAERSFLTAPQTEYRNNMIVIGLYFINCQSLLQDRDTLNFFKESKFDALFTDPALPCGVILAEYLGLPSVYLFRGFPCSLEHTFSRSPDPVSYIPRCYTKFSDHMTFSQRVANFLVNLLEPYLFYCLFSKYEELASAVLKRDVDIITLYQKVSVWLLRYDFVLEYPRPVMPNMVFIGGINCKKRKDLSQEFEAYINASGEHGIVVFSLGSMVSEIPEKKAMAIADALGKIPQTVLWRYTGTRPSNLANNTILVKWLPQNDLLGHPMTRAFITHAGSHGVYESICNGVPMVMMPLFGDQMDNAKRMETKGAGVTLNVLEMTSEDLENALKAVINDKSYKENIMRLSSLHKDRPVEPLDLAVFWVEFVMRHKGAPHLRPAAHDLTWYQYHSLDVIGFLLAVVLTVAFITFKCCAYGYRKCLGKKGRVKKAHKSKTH
In words: Drug metabolism assessed as human UGT1A6-mediated N'-glucuronide-triclocarban formation expressed in baculovirus infected insect sf9 cells incubated for 5 mins prior to UDPGA addition measured after 5 to 30 mins by LC-UV analysis. The method, boiled down: (§1)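 Microsomes or UGT Supersomes (5 µg protein) were held 15 min on ice with alamethicin in 100 mM potassium phosphate pH 7.4. TCC was added at 10 µM (2% DMSO) with 10 mM MgCl2 and 10 mM saccharolactone, pre-warmed 5 min at 37 °C, then started with UDPGA. Samples at 5, 10, 15 and 30 min were quenched in ACN. Product was read by LC-UV at 265 nm; rate came from regression over time, three incubations.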

The target of data set [2] is T2, UDP-glucuronosyltransferase 1A9 (Homo sapiens, UniProt O60656).
T2 sequence (O60656 whole entry): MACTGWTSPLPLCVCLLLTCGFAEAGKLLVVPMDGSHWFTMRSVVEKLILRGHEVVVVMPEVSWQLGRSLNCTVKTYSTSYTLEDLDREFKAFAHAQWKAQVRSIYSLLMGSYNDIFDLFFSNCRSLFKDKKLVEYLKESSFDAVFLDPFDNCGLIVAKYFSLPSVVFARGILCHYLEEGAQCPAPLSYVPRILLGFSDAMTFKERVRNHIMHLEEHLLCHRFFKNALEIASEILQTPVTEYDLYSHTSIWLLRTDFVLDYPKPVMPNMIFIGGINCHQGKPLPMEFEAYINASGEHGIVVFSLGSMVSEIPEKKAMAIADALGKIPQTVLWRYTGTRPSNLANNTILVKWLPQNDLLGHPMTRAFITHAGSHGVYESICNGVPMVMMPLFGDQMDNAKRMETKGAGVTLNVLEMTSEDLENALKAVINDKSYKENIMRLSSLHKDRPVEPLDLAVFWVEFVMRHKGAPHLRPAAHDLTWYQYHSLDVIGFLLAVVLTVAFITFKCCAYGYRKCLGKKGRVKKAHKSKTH
In words: Drug metabolism assessed as human UGT1A9-mediated N-glucuronide-triclocarban formation expressed in baculovirus infected insect sf9 cells incubated for 5 mins prior to UDPGA addition measured after 30 mins by LC-ESI-MS analysis. To be noted: sf9, 0.5 h. An outline of the steps: (§2)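 TCC was incubated at 10 µM (2% DMSO) in 100 mM phosphate pH 7.4 with alamethicin-treated microsomes or Supersomes, 10 mM MgCl2 and 10 mM saccharolactone. After 5 min pre-incubation at 37 °C, UDPGA was added to start the reaction. Protein was raised up to 2 mg/mL. Samples were quenched in ACN with 1 µM DCC internal standard, centrifuged, and N-glucuronides detected by LC-ESI-MS/MS in SRM mode.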

Data set [3] addresses T3, UDP-glucuronosyltransferase 1A10 (Homo sapiens, UniProt Q9HAW8).
T3 sequence (Q9HAW8 whole entry): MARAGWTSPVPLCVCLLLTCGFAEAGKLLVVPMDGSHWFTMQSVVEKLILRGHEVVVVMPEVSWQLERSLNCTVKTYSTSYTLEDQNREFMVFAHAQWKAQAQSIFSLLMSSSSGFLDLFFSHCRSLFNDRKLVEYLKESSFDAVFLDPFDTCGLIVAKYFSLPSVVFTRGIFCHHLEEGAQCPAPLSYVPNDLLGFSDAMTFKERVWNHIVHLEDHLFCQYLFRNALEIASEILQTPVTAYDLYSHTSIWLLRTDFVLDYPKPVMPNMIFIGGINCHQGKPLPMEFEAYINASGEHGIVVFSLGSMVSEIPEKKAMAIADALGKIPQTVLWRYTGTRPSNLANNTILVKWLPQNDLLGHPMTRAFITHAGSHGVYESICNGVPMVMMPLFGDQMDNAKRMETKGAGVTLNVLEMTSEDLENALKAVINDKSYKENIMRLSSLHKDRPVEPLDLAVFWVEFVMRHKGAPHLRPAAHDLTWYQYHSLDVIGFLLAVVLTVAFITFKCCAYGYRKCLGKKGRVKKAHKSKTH
The data set can be described thus: Drug metabolism assessed as human UGT1A10-mediated N-glucuronide-triclocarban formation expressed in baculovirus infected insect sf9 cells incubated for 5 mins prior to UDPGA addition measured after 5 to 30 mins by LC-UV analysis. The method, boiled down:
as §1

In data set [4] the target is T4, UDP-glucuronosyltransferase 2B7 (Homo sapiens, UniProt P16662).
T4 sequence (P16662 whole entry): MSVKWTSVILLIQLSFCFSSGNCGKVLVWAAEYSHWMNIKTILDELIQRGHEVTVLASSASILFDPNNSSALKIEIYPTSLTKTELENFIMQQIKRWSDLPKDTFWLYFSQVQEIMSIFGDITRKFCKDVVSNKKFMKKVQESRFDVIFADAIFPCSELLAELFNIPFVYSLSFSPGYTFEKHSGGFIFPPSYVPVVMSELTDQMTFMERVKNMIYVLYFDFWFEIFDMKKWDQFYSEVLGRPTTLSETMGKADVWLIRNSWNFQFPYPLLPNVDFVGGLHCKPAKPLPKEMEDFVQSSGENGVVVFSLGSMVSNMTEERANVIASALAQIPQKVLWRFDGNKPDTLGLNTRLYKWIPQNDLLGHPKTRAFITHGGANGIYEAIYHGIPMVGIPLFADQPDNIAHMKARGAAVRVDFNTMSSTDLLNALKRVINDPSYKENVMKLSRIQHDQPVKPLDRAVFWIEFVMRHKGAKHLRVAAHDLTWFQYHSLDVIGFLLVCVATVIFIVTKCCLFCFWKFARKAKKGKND
In words: Drug metabolism assessed as human UGT2B7-mediated N'-glucuronide-triclocarban formation expressed in baculovirus infected insect sf9 cells incubated for 5 mins prior to UDPGA addition measured after 5 to 30 mins by LC-UV analysis. The method, boiled down:
as §1

Data set [5] is described as follows: Drug metabolism in B6C3F1 mouse liver microsomes assessed as N-glucuronide-triclocarban formation incubated for 5 mins prior to UDPGA addition measured after 5 to 30 mins by LC-UV analysis. The method, boiled down:
as §1
(In general: Liver microsomes are a subcellular fraction often used to study metabolism.)

Data set [6] in a line: Drug metabolism in B6C3F1 mouse liver microsomes assessed as N-glucuronide-triclocarban formation incubated for 5 mins prior to UDPGA addition measured after 30 mins by LC-UV-ESI-MS/MS analysis. To be noted: 0.5 h. The method, boiled down:
as §2

As to `O=C(Nc1ccc(Cl)cc1)Nc1ccc(Cl)c(Cl)c1` [TRICLOCARBAN], the Drug metabolism result is “metabolite_not_detected” in data set [1]; “metabolite_detected” in data set [2]; “metabolite_not_detected” in data set [3]; “metabolite_not_detected” in data set [4]; “metabolite_not_detected” in data set [5]; “metabolite_detected” in data set [6].

The record behind these values is ChEMBL document CHEMBL3525967, “In vitro glucuronidation of the antibacterial triclocarban and its oxidative metabolites” (Drug Metab Dispos, 2012).
